STAT1 act = increases IFN-gamma driven STAT1 reporter signal; 200,000 compounds, 2.6% hits; NIH 3T3 STAT1-luciferase reporter, luminescence; 100% = IFN-gamma alone, no compound; activation (% of control), % at 5.5 µM;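 active = activation above the screen-wide mean activation plus 3 SD, cut at about 130% in these data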
NF-kB neuron act = NF-kB expression increase, human neuronal cells; NF-kB reporter expression; stronger effect = higher value; fold change at 12.5 µM; 190,000 compounds, 1.6% hits; in the data active = fold change above about 3.3
STAT3 act = increases IL-6 driven STAT3 reporter signal; U3A cells, IL-6 STAT3-luciferase reporter, luminescence; 100% = signal with IL-6 EC80 alone; 190,000 compounds, 0.91% hits; activation (% of control), % at 5.6 µM;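 active = activation above the screen-wide mean of compound activation plus 3 SD, cut at about 130% in these data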
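Test system: human U3A cells carrying STAT3-luciferase construct; control set: IL-6-only wells as 100% reference; timing: compound pre-incubation 1 h before IL-6, then 6 h stimulation at 37 °C; also added: IL-6 stimulus at 33 ng/mL final; evaluation: % activation versus median of IL-6-stimulated wells; detection: reporter luminescence signal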
STAT3 inh = reduces IL-6 driven STAT3 reporter signal; AID 862; U3A cells, IL-6 STAT3-luciferase reporter, luminescence; host cell line lacks STAT1; 190,000 compounds, 0.89% hits; inhibition, % at 5.5 µM;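 active = inhibition above the mean inhibition across all screened compounds plus 3 SD, cut at about 44% in these data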
STAT1 inh = reduces IFN-gamma driven STAT1 reporter signal; NIH 3T3 STAT1-luciferase reporter, luminescence; inhibition, % at 5.5 µM; 200,000 compounds, 0.35% hits; AID 920;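 active = inhibition above a set limit, the mean inhibition across all tested compounds plus 3 SD, cut at about 34% in these data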
APP 5'UTR act = activates APP 5'UTR luciferase reporter; 190,000 compounds, 1% hits; SH-SY5Y APP 5'UTR luciferase reporter, luminescence; zero percent = DMSO vehicle wells; AID 1276; activation, % at 2 µM;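 active = activation above a set limit, based on mean plus 3 SD of controls, cut at about 140% in these data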
Large screens that a line does not name were inactive; ! = not active in a repeat. Shown are actives, neighbours in structure and some others; about 5.1% of the full set was active somewhere.

COC(=O)c1ccc(COC(=O)c2ccc(SC)cc2OC)cc1	STAT1 act 135
O=C(c1ccc(Cl)c([N+](=O)[O-])c1)N1CCN(Cc2ccc3c(c2)OCO3)CC1	none
N#Cc1ccccc1NC(=O)c1ccc(-c2ccccc2Cl)o1	STAT1 act 138
CCCCNC(=O)C(C#N)c1nc2ccccc2nc1N1CCN(c2ccccc2F)CC1 (stereo unspecified)	none
O=C(c1ccccc1F)N1CCN(c2ccc([N+](=O)[O-])c(NCC3CCCO3)c2)CC1 (stereo unspecified)	none
CN1CCN(NC(=O)CN2C(=O)/C(=C/c3c(Cl)cccc3Cl)SC2=S)CC1	STAT3 act 135
CC1C(c2ccccc2)N(C)C(c2ccccc2)C(C)C1(O)C#Cc1ccccc1 (stereo unspecified)	none
CC(=O)c1sc(NC(=O)c2cccc(C)c2)nc1C	STAT1 act 131, NF-kB neuron act 5.5
CC(=O)Nc1ccc(-c2cc3ccccc3o2)cc1	STAT1 act 141, NF-kB neuron act 6.5, APP 5'UTR act 222
CCOC(=O)c1c(NC(=O)CC(C)C)sc(C(C)=O)c1C	NF-kB neuron act 5.9
COc1ccc(-c2cc(C(=O)Nc3ccccc3F)on2)cc1	none
C[C@]12CCC(=O)C=C1CC[C@@H]1[C@@H]2[C@@H](O)C[C@@]2(C)[C@H]1CC[C@]2(O)C(=O)COC(=O)CCC(=O)O	STAT1 act 129!
Cc1cccc(OCCN2C(=O)c3ccccc3C2=O)c1	STAT1 act 140.2
O=C1Nc2ccccc2C1(O)c1ccccc1 (stereo unspecified)	none
c1ccc(CCNc2ncnc3sccc23)nc1	none
CCNC(=S)NNC(=O)c1cccn(Cc2ccc(Cl)cc2Cl)c1=O	none
CCOP(=O)(OCC)C(NC(=O)c1cccs1)C(F)(F)F (stereo unspecified)	none
Nc1nc(-c2ccc3c(c2)CCO3)cs1	none
CC(=O)NC(Cc1ccccc1F)C(=O)NC1CCN(C(=O)c2cnccn2)CC1 (stereo unspecified)	none
O=C(CCSc1ccccc1)NC1CCCCCC1	STAT1 act 143.9
CCN(c1ccccc1)c1ncnc2c1cnn2-c1ccccc1	STAT1 act 131.0
CCOC(=O)c1sc(-c2ccccc2)nc1C	STAT1 act 135
O=C(CSc1ccsc1[N+](=O)[O-])NCCc1ccc(Cl)cc1	none
O=C(c1ccccc1)n1ccc(-c2cnc(-c3ccccc3)s2)n1	NF-kB neuron act 5.98, APP 5'UTR act 140.8
Cc1cccc(NC(=O)/C=C/c2ccc(Cl)cc2)n1	STAT1 act 138.6, APP 5'UTR act 182.0
CCOC(=O)c1sc(Nc2nc3c(OC)cccc3s2)nc1C	STAT3 act 135.7
CC(=O)c1ccc(NC(=O)Nc2ccccc2)cc1	NF-kB neuron act 3.6, APP 5'UTR act 138
Cc1ccccc1-c1nnc(SCc2ccccc2F)o1	STAT1 act 148.3, NF-kB neuron act 6.44, APP 5'UTR act 141.8
Cc1cccc(NC(=O)Nc2ccc([N+](=O)[O-])cc2)n1	STAT1 act 134
c1csc(-c2csc(-c3cccs3)n2)c1	none
COc1ccc(C2(CNS(=O)(=O)c3ccccc3)CCOCC2)cc1	none
Cc1sc(N/N=C/c2cccs2)nc1-c1ccccc1	none
CCOc1ccc2ccccc2c1CNCCN1CCOCC1	NF-kB neuron act 7.73
CN=c1scc(C)n1/N=C/c1cc(Br)c(O)c(Br)c1	NF-kB neuron act 5.49
COc1cc(NC(=O)c2ccc3c(c2)OCCO3)ccc1NC(=O)c1cccs1	none
O=C(Cn1c(NCCO)nc2ccccc21)NCCc1ccc(F)cc1	none
CC/C(=N\NC(=O)c1c(-c2ccccc2)noc1C)c1ccc(C)o1	none
CCc1ccc(-c2cc(C(=O)Nn3cnnc3)c3ccccc3n2)cc1	NF-kB neuron act 4.3, STAT3 inh 82, STAT1 inh 64
COc1ccc(C(=O)CSc2n[nH]c(C)n2)cc1[N+](=O)[O-]	none
CCN(CC)S(=O)(=O)c1cccc(C(=O)N[C@H](C(=O)NCc2ccc(Cl)cc2)C(C)C)c1	none
CCOC(=O)c1ccc(N/C=C/C(=O)c2ccco2)cc1	NF-kB neuron act 5.2
CN(C)/C=N/NC(=O)c1ccccc1	none
O=C(CSc1nnc2ccccn12)N1CCc2ccccc21	STAT1 act 135
CCNc1sc(C(=O)c2cccs2)c(N)c1-c1nc2ccccc2s1	none
CCC(C)C(NC(N)=O)C(=O)Nc1ccc(C(=O)OC)cc1 (stereo unspecified)	none
CCOC(=O)c1cc(C(C)=O)c(=O)[nH]c1C	APP 5'UTR act 222
CCc1ccc(C(=O)Nc2nnn(CC)n2)cc1	NF-kB neuron act 3.7
Cn1cccc1/C=C(/C#N)C(N)=S	none
O=C(Nc1cccc(C(F)(F)F)c1)c1ccco1	none
O=C(N/N=C/c1cn(-c2ccccc2)nc1-c1cc2ccccc2o1)c1ccncc1	STAT1 act 143.5, APP 5'UTR act 187.8
COc1ccccc1NC(=O)Nc1nc(C(C)(C)C)cs1	none
COc1ccc(C(=O)Nc2nc3ccccc3c(=O)[nH]2)cc1	NF-kB neuron act 4.01, APP 5'UTR act 177.2
CC(C)c1onc(C(=O)Nc2cccc(O)c2)c1[N+](=O)[O-]	none
COc1ccc2c(CC(=O)Nc3cccc(S(=O)(=O)N4CCOCC4)c3)coc2c1	none
CCCN1CCN(CCCNC(=O)CCn2nc(-c3ccccc3)ccc2=O)CC1	none
Cc1cccc(-n2ncc3c(N)ncnc32)c1	none
CCOC(=O)C(C)On1c(-c2ccccc2)nc2ccc([N+](=O)[O-])cc21 (stereo unspecified)	STAT1 act 132
CCOC(=O)c1sc2nccc(OC)c2c1N=CN(C)C	none
CN(C)c1ccc(/C=N\NC(=O)c2csnn2)cc1	NF-kB neuron act 3.39
O=C(CNc1ccccc1)N/N=C/c1c[nH]c2ccccc12	none
O=C(O)c1ccc2oc(SCC(=O)N3CCCCC3)nc2c1	STAT1 act 137
CC(=O)Nc1sc(N/N=C\c2cccc(Cl)c2)nc1-c1cccs1	STAT3 act 133
O=S(=O)(c1ccc(Cl)cc1)c1snnc1-c1ccccc1	NF-kB neuron act 6.37
Cc1ccccc1C(=O)N/N=C/c1ccsc1C	STAT1 act 132.7
CCCOc1ccc(-c2csc(N)n2)cc1[N+](=O)[O-]	STAT1 act 138.0
COc1cc2c(C)nc3c(cnn3-c3ccccc3)c2cc1OC	STAT1 act 144.1 (no result: NF-kB neuron act)
O=C(N/N=C/C(Cl)=C/c1ccccc1)c1ccccn1	NF-kB neuron act 4.3
O=C(C[n+]1ccc(CCSc2ccc(F)cc2)cc1)c1ccccc1	none
Clc1cccc(Nc2nc(-c3cccnc3)cs2)c1	STAT1 act 139, STAT3 act 157

Assay outcomes from PubChem BioAssay.
